Test results reported in ChEMBL document CHEMBL4613214, “In Vitro Activation of Cytochrome P450 46A1 (CYP46A1) by Efavirenz-Related Compounds” (J Med Chem, 2020).
Active and inactive are the calls of the source. No cut-off for these calls is given here.

Tests used:
[1] = tested on: Cholesterol 24-hydroxylase (Homo sapiens), Q9Y6A2 [UNDEFINED MUTATION]; test: Activation of recombinant human C-terminal 4His-tagged CYP46A1 delta(2 to 50) mutant expressed in Escherichia coli using cholesterol as substrate measured after 30 mins in presence of cytochrome P450 oxidoreductase by gas chromatography-mass spectrometry
Summary of the method: (§1)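 Concentration-dependence curves with test compound at 0–100 μM (2% final methanol). Enzyme: 0.5 μM Δ(2-50)CYP46A1 plus 1.0 μM P450 oxidoreductase. Buffer: KPi pH 7.2, 100 mM NaCl, dilauroylphosphatidylcholine, 40 μM cholesterol, catalase, NADPH-regenerating system. Run 30 min at 37 °C. 24-Hydroxycholesterol quantified by GC-MS with a deuterated internal standard, expressed as nmol/nmol P450/min; mean ± SD, three experiments.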

[2] = tested on: Cholesterol 24-hydroxylase (Homo sapiens), Q9Y6A2 [UNDEFINED MUTATION]; test: Activation of recombinant human C-terminal 4His-tagged CYP46A1 delta(2 to 50) mutant expressed in Escherichia coli at 20 uM using cholesterol as substrate measured after 30 mins in presence of cytochrome P450 oxidoreductase by gas chromatography-mass spectrometry relative to control
Summary of the method: (§2)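 Fixed 20 μM test compound (final, 2% methanol) with 0.5 μM purified Δ(2-50)CYP46A1 (wild type or mutant) and 1.0 μM rat P450 oxidoreductase. Buffer: 50 mM KPi pH 7.2, 100 mM NaCl, 40 μg/mL dilauroylphosphatidylcholine, 40 μM cholesterol, catalase, NADPH-regenerating system. Run 30 min at 37 °C. 24-Hydroxycholesterol measured by GC-MS against a deuterated internal standard. Fold activation over no-activator control; mean ± SD, three independent experiments.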

[3] = target: T1, Cholesterol 24-hydroxylase (Homo sapiens, UniProt Q9Y6A2); test: Inhibition of recombinant human C-terminal 4His-tagged CYP46A1 delta(2 to 50) mutant expressed in Escherichia coli at 60 to 100 uM using cholesterol as substrate measured after 30 mins in presence of cytochrome P450 oxidoreductase by gas chromatography-mass spectrometry; type: ADME; details: 0.5 h; summary of the method: as §1
[4] = tested on: Cholesterol 24-hydroxylase (Homo sapiens), Q9Y6A2 [UNDEFINED MUTATION]; test: Activation of recombinant human C-terminal 4His-tagged CYP46A1 delta(2 to 50) mutant expressed in Escherichia coli at 20 uM using cholesterol as substrate measured after 30 mins in presence of cytochrome P450 oxidoreductase and L-Glu by gas chromatography-mass spectrometry relative to control
Summary of the method: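 Co-incubation of 100 μM L-Glu with 20 μM test compound, 0.5 μM Δ(2-50)CYP46A1 and 1.0 μM P450 oxidoreductase. Buffer: 50 mM KPi pH 7.2, 100 mM NaCl, phospholipid, 40 μM cholesterol, NADPH-regenerating system. Run 30 min at 37 °C. 24-Hydroxycholesterol measured by GC-MS with a deuterated internal standard. Fold activation relative to control; mean ± SD of three experiments.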

Homo sapiens [5] = species: Homo sapiens; test: Activation of recombinant human C-terminal 4His-tagged CYP46A1 delta(2 to 50) R415A mutant expressed in Escherichia coli at 20 uM using cholesterol as substrate measured after 30 mins in presence of cytochrome P450 oxidoreductase by gas chromatography-mass spectrometry; summary of the method: as §2
Homo sapiens [6] = species: Homo sapiens; test: Activation of recombinant human C-terminal 4His-tagged CYP46A1 delta(2 to 50) F405A mutant expressed in Escherichia coli at 20 uM using cholesterol as substrate measured after 30 mins in presence of cytochrome P450 oxidoreductase by gas chromatography-mass spectrometry; summary of the method: as §2
Homo sapiens [7] = species: Homo sapiens; test: Activation of recombinant human C-terminal 4His-tagged CYP46A1 delta(2 to 50) K358A mutant expressed in Escherichia coli at 20 uM using cholesterol as substrate measured after 30 mins in presence of cytochrome P450 oxidoreductase by gas chromatography-mass spectrometry; summary of the method: as §2
Homo sapiens [8] = species: Homo sapiens; test: Activation of recombinant human C-terminal 4His-tagged CYP46A1 delta(2 to 50) F416A mutant expressed in Escherichia coli at 20 uM using cholesterol as substrate measured after 30 mins in presence of cytochrome P450 oxidoreductase by gas chromatography-mass spectrometry; summary of the method: as §2
Homo sapiens [9] = species: Homo sapiens; test: Activation of recombinant human C-terminal 4His-tagged CYP46A1 delta(2 to 50) Y427A mutant expressed in Escherichia coli at 20 uM using cholesterol as substrate measured after 30 mins in presence of cytochrome P450 oxidoreductase by gas chromatography-mass spectrometry; summary of the method: as §2
Homo sapiens [10] = species: Homo sapiens; test: Activation of recombinant human C-terminal 4His-tagged CYP46A1 delta(2 to 50) K358R mutant expressed in Escherichia coli at 20 uM using cholesterol as substrate measured after 30 mins in presence of cytochrome P450 oxidoreductase by gas chromatography-mass spectrometry; summary of the method: as §2
Homo sapiens [11] = species: Homo sapiens; test: Activation of recombinant human C-terminal 4His-tagged CYP46A1 delta(2 to 50) K358L mutant expressed in Escherichia coli at 20 uM using cholesterol as substrate measured after 30 mins in presence of cytochrome P450 oxidoreductase by gas chromatography-mass spectrometry; summary of the method: as §2
Homo sapiens [12] = species: Homo sapiens; test: Activation of recombinant human C-terminal 4His-tagged CYP46A1 delta(2 to 50) Y427F mutant expressed in Escherichia coli at 20 uM using cholesterol as substrate measured after 30 mins in presence of cytochrome P450 oxidoreductase by gas chromatography-mass spectrometry; summary of the method: as §2
[13] = target: T1, Cholesterol 24-hydroxylase; test: Inhibition of recombinant human C-terminal 4His-tagged CYP46A1 delta(2 to 50) mutant expressed in Escherichia coli at up to 100 uM using cholesterol as substrate measured after 30 mins in presence of cytochrome P450 oxidoreductase by gas chromatography-mass spectrometry; type: ADME; details: 0.5 h; summary of the method: as §1
[14] = tested on: Cholesterol 24-hydroxylase (Homo sapiens), Q9Y6A2 [UNDEFINED MUTATION]; test: Binding affinity to recombinant human C-terminal 4His-tagged CYP46A1 delta(2 to 50) mutant expressed in Escherichia coli at 15 to 30 uM in absence of substrate by UV-spectrophotometric method
Summary of the method: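 Stopped-flow rapid-scanning spectrophotometry at 23 °C. Substrate-free CYP46A1 (4 μM, in 50 mM KPi pH 7.2 with 100 mM NaCl) was mixed with an equal volume of compound in the same buffer. Spectra were collected over 330–570 nm, and binding rates (kobserved) were fitted.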

[15] = tested on: Cholesterol 24-hydroxylase (Homo sapiens), Q9Y6A2 [UNDEFINED MUTATION]; test: Binding affinity to recombinant human C-terminal 4His-tagged CYP46A1 delta(2 to 50) mutant expressed in Escherichia coli at 2 uM in presence of substrate by UV-spectrophotometric method
Summary of the method: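 Stopped-flow rapid-scanning spectrophotometry at 23 °C in 50 mM KPi pH 7.2 with 100 mM NaCl. A premixed 4 μM CYP46A1·4 μM cholesterol complex was mixed with compound, and spectral changes were followed over 330–570 nm.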

[16] = target: T1, Cholesterol 24-hydroxylase; test: Binding affinity to recombinant human C-terminal 4His-tagged CYP46A1 delta(2 to 50) mutant expressed in Escherichia coli in absence of substrate at 24 degC by stopped-flow spectrophotometric method
[17] = tested on: Cholesterol 24-hydroxylase (Homo sapiens), Q9Y6A2 [UNDEFINED MUTATION]; test: Binding affinity to substrate bound recombinant human C-terminal 4His-tagged CYP46A1 delta(2 to 50) mutant expressed in Escherichia coli assessed as Koff rate of cholesterol by stopped-flow spectrophotometric method
Summary of the method: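 Release rate was measured by stopped-flow chase at 23 °C. A prebound complex (4 μM CYP46A1 plus 4 μM cholesterol, 50 mM KPi pH 7.2, 100 mM NaCl) was mixed with excess clotrimazole (40 μM). The rise in Δ(A437−A416) was followed, and 8–12 traces were averaged and fitted. Values are mean ± SD of three independent experiments.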

[18] = tested on: Cholesterol 24-hydroxylase (Homo sapiens), Q9Y6A2 [UNDEFINED MUTATION]; test: Binding affinity to substrate free recombinant human C-terminal 4His-tagged CYP46A1 delta(2 to 50) mutant expressed in Escherichia coli assessed as Kon rate of cholesterol by stopped-flow spectrophotometric method

Cholesterol 24-hydroxylase (Homo sapiens), Q9Y6A2 [UNDEFINED MUTATION], sequence (Q9Y6A2 whole entry, looked up, stated change not applied): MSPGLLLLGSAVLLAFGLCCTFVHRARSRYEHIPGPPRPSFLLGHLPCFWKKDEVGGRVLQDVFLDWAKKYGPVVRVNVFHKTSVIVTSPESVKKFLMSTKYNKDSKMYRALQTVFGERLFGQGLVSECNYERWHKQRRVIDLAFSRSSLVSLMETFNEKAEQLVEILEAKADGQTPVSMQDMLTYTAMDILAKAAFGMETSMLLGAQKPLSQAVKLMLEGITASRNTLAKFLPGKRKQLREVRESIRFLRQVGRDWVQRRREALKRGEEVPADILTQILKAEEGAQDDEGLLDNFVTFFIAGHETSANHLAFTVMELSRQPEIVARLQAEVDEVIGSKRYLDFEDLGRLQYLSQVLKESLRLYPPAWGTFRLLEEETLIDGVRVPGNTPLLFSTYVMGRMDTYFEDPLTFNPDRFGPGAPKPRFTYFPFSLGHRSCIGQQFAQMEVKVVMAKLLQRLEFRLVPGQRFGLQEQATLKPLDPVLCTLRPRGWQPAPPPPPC
T1 sequence (Q9Y6A2 whole entry, looked up, stated change not applied): as above

Activity [1] | fold change (FC) [2] | inhibition (INH) [3] | Activity [4] | Activity (Homo sapiens [5]) | Activity (Homo sapiens [6]) | Activity (Homo sapiens [7]) | Activity (Homo sapiens [8]) | Activity (Homo sapiens [9]) | Activity (Homo sapiens [10]) | Activity (Homo sapiens [11]) | Activity (Homo sapiens [12]) | inhibition (INH) [13] | fold change (FC) [4] | Activity [14] | Activity [15] | Kd [16] | K [17] | K [18] | Structure (SMILES)
Dose-dependent effect | 2.6 | Not Active | inactive | inactive | inactive | Active | Active | Active | Active | Active | Active | – | – | – | – | – | – | – | CC1Nc2ccc(Cl)cc2C(C#CC2CC2)(C(F)(F)F)O1 (racemic)
Dose-dependent effect | 2.5 | – | inactive | inactive | inactive | Active | Active | Active | Active | Active | Active | Not Active | – | – | – | – | – | – | FC(F)(F)[C@@]1(C#CC2CC2)OCNc2ccc(Cl)cc21
Dose-dependent effect | 3.1 | Not Active | – | Active | Active | inactive | inactive | inactive | inactive | inactive | inactive | – | 3.7 | – | – | – | – | – | CCCC#CC1(C(F)(F)F)OC(=O)Nc2ccc(Cl)cc21 (racemic)
– | – | Active | – | Active | Active | inactive | inactive | inactive | inactive | inactive | – | – | – | – | – | – | – | – | O=C1Nc2ccc(Cl)cc2[C@@](C#CC2CC2)(C(F)(F)F)O1 [EFAVIRENZ]
Dose-dependent effect | 3.9 | Not Active | – | Active | Active | inactive | inactive | inactive | inactive | inactive | inactive | – | 4.6 | – | – | – | – | – | O=C1CC(C#CC2CC2)(C(F)(F)F)c2cc(Cl)ccc2N1 (racemic)
Dose-dependent effect | 5.8 | Not Active | – | Active | Active | Active | Active | Active | Active | Active | Active | – | 6.8 | – | – | – | – | – | O=C1Nc2cc(O)c(Cl)cc2C(C#CC2CC2)(C(F)(F)F)O1 (racemic)
Dose-dependent effect | – | Not Active | – | – | – | – | – | – | – | – | – | – | – | – | – | – | – | – | O=C1Nc2c(O)cc(Cl)cc2C(C#CC2CC2)(C(F)(F)F)O1 (racemic)
– | 1.9 | – | – | Active | Active | Active | Active | Active | Active | Active | Active | Not Active | 2.8 | – | – | – | – | – | O=C1Cc2ccc(Cl)cc2C(C#CC2CC2)(C(F)(F)F)O1 (racemic)
Dose-dependent effect | 6.2 | Not Active | – | Active | Active | Active | Active | Active | Active | Active | Active | – | 7.4 | – | – | – | – | – | O=C1Nc2c(O)cc(Cl)cc2[C@@](C#CC2CC2)(C(F)(F)F)O1
– | 6.1 | – | – | inactive | inactive | Active | Active | Active | Active | Active | Active | – | 4.8 | inactive | inactive | 5 µM | 3.6 s⁻¹ | 0.7 ×10⁶ /M/s | O=C1Nc2c(O)cc(Cl)cc2C(C#CC2(O)CC2)(C(F)(F)F)O1 (racemic)
